Results published in ChEMBL document CHEMBL4028904, “Discovery of a Novel Series of Tankyrase Inhibitors by a Hybridization Approach” (J Med Chem, 2017).
Values after ≈ are worked out from the molar mass of the structure shown.

Assays:
[1] = Inhibition of CYP1A in human liver microsomes using ethoxyresorufin as substrate after 30 mins by LC-MS/MS analysis; assay type: ADME
[2] = target: Cytochrome P450 2C19 (Homo sapiens, UniProt P33261); assay: Inhibition of CYP2C19 in human liver microsomes using mephenytoin as substrate after 30 mins by LC-MS/MS analysis; assay type: ADME
[3] = Cmax in Sprague-Dawley rat at 14 mg/kg, po measured up to 24 hrs postdose; assay type: ADME, organism-based; parameters: dose 14 mg/kg, route oral; details: in vivo
[4] = Apparent permeability across apical to basolateral side in MDCK cells expressing human MDR1 at 10 uM after 2 hrs by LC/MS/MS analysis; assay type: ADME, cell-based, Canis lupus familiaris; details: dog
[5] = target: Poly [ADP-ribose] polymerase 1 (Homo sapiens, UniProt P09874); assay: Inhibition of recombinant human PARP1 expressed in Escherichia coli using NAD+ as substrate after 10 mins by fluorescence assay
[6] = Cmax in ICR mouse at 5 mg/kg, po measured up to 24 hrs postdose; assay type: ADME, organism-based; parameters: dose 5 mg/kg, route oral; details: in vivo
[7] = AUC (0 to t) in Beagle dog at 7 mg/kg, po measured up to 24 hrs postdose; assay type: ADME, organism-based, Canis lupus familiaris; parameters: time < 24 hr, dose 7 mg/kg, route oral; details: in vivo
[8] = AUC (0 to t) in ICR mouse at 5 mg/kg, po measured up to 24 hrs postdose; assay type: ADME, organism-based; parameters: time < 24 hr, dose 5 mg/kg, route oral; details: in vivo
[9] = tested on: P388; assay: Antitumor activity against mouse P388 cells allografted in immunocompetent BDF1 mouse assessed as tumor growth inhibition at 15 mg/kg, po administered qd for 10 days measured on day 12 post last dose; assay type: functional; details: read-out: TGI
Outline: (§1)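 Immunocompetent BDF1 (DBA2 × C57Bl6j) mice were implanted with p388 cells and randomized after 2 days into vehicle (1% starch, n = 6) and two treatment groups (n = 5 each). Dosing was oral, once daily, for 10 days. Tumor size was measured by caliper at the end. Values are tumor size reduction relative to vehicle control.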

[10] = Drug excretion in Sprague-Dawley rat feces at 7 mg/kg, iv or 14 mg/kg, po measured up to 24 hrs by LC-MS/MS; assay type: ADME, organism-based; details: in vivo
[11] = target: Protein mono-ADP-ribosyltransferase PARP4 (Homo sapiens, UniProt Q9UKK3); assay: Inhibition of human PARP4 using NAD+ as substrate by fluorescence assay
Protein mono-ADP-ribosyltransferase PARP4, sequence (Q9UKK3 whole entry): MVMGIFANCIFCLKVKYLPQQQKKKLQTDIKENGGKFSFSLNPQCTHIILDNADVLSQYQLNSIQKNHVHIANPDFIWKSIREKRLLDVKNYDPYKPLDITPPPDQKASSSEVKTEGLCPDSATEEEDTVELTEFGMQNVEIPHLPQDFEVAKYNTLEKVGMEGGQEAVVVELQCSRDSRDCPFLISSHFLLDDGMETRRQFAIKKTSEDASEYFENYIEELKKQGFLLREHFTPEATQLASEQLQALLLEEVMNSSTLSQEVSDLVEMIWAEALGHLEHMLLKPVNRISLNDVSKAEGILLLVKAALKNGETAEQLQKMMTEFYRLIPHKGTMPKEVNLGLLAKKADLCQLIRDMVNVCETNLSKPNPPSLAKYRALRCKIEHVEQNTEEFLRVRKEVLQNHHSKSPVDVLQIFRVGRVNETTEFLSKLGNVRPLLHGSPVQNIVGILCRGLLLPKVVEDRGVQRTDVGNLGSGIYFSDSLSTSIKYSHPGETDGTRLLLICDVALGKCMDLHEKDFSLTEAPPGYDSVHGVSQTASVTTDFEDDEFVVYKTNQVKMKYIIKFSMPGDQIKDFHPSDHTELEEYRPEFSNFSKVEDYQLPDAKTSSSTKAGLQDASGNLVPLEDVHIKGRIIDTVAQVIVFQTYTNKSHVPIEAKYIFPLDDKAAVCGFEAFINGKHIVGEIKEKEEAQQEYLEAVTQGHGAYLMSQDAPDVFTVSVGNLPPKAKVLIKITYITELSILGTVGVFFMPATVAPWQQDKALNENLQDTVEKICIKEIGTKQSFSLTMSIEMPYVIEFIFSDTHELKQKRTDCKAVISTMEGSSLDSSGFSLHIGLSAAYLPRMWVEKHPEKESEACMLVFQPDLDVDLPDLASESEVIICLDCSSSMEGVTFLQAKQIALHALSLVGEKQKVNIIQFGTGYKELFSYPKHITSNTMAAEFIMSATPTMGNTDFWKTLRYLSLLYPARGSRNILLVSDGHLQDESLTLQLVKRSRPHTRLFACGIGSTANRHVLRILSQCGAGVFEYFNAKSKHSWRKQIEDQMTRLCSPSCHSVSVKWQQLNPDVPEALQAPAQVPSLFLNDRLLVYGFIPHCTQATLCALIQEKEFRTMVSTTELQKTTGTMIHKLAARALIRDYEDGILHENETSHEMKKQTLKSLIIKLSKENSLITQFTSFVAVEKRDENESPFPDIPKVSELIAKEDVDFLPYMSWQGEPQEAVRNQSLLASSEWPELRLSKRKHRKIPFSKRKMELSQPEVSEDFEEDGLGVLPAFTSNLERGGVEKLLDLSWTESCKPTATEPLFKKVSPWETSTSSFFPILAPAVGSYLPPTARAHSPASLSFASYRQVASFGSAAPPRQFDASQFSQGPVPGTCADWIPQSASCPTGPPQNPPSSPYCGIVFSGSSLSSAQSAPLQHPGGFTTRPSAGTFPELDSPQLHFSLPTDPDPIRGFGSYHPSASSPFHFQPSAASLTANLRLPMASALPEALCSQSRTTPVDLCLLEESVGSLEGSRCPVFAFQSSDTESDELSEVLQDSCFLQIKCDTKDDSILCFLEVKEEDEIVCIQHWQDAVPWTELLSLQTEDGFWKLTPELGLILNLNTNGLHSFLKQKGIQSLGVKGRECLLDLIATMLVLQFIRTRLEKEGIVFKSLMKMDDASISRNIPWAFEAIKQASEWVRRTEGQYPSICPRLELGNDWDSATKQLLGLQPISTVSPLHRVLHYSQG

[12] = tested on: Mus musculus; assay: Toxicity in immunodeficient nude Balb/c mouse xenografted with human COLO320DM cells assessed as body weight change at 15 to 60 mg/kg, po administered qd for 10 days measured on days 12, 17 and 21 post last dose; details: in vivo, 240 h
[13] = Kinetic solubility of the compound in PBS buffer at pH 7.4 at 25 degC after 2 hrs; assay type: physicochemical; details: read-out: Kinetic_solubility
[14] = target: Poly [ADP-ribose] polymerase 2 (Homo sapiens, UniProt Q9UGN5); assay: Inhibition of human GST-tagged PARP2 (2 to 583 residues) expressed in baculovirus infected Sf9 cell expression system using NAD+ as substrate after 4 hrs by fluorescence assay
[15] = tested on: COLO 320DM; assay: Antitumor activity against human COLO320DM cells xenografted in nude Balb/c mouse assessed as tumor growth inhibition at 30 mg/kg, po administered qd for 10 days measured on days 12, 17 and 21 post last dose; assay type: functional; details: 240 h, read-out: TGI
Outline: (§2)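 Tumor-bearing mice were randomized 2 days after inoculation into four groups: vehicle (1% starch, n = 4) and 15, 30 or 60 mg/kg (n = 5 each). Dosing was oral, once daily, for 10 days. Tumor size was measured by caliper on days 12, 17 and 21. Values are tumor volume reduction relative to vehicle-treated controls.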

[16] = tested on: Mus musculus; assay: Toxicity in immunocompetent BDF1 mouse allografted with mouse P388 cells assessed as body weight change at 15 to 30 mg/kg, po administered qd for 10 days measured on day 12 post last dose; assay type: organism-based; details: in vivo, 240 h
[17] = target: Maternal embryonic leucine zipper kinase (Homo sapiens) (UniProt Q14680); assay: Inhibition of MELK (unknown origin) at 10 uM after 60 mins in presence of [gamma-33P]-ATP by microplate scintillation counting
Outline: (§3)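 A panel of 320 wild-type protein kinases was screened with the compound at 10 μM. Activity is reported as percent inhibition.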

[18] = target: Serine/threonine-protein kinase 16 (Homo sapiens) (UniProt O75716); assay: Inhibition of TSF1 (unknown origin) at 10 uM after 60 mins in presence of [gamma-33P]-ATP by microplate scintillation counting; outline: as §3
[19] = Terminal half life in ICR mouse at 5 mg/kg, po measured up to 24 hrs postdose; assay type: ADME, organism-based; details: in vivo, read-out: beta t1/2 (converted)
[20] = tested on: COLO 320DM; assay: Antitumor activity against human COLO320DM cells xenografted in nude Balb/c mouse assessed as tumor growth inhibition at 60 mg/kg, po administered qd for 10 days measured on days 12, 17 and 21 post last dose; assay type: functional; details: 240 h, read-out: TGI; outline: as §2
[21] = target: Cytochrome P450 2C9 (Homo sapiens, UniProt P11712); assay: Inhibition of CYP2C9 in human liver microsomes using tolbutamide as substrate after 30 mins by LC-MS/MS analysis; assay type: ADME
Cytochrome P450 2C9, sequence (P11712 whole entry): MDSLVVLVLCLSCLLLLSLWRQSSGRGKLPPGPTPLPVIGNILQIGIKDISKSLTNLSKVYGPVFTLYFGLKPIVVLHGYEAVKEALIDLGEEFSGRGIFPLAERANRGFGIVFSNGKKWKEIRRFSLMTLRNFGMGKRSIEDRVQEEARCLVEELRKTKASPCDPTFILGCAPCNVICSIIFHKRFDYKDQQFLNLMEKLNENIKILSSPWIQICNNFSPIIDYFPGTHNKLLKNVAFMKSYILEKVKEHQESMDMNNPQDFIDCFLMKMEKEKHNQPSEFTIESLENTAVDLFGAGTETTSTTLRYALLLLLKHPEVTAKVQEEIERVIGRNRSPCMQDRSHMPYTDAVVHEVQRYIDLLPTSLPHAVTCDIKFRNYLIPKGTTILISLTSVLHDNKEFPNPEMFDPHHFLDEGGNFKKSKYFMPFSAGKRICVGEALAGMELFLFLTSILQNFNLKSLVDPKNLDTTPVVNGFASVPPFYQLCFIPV

[22] = tested on: P388; assay: Antitumor activity against mouse P388 cells allografted in immunocompetent BDF1 mouse assessed as tumor growth inhibition at 30 mg/kg, po administered qd for 10 days measured on day 12 post last dose; assay type: functional; details: read-out: TGI; outline: as §1
[23] = Apparent permeability across basolateral to apical side in MDCK cells expressing human MDR1 at 10 uM after 2 hrs by LC/MS/MS analysis; assay type: ADME, cell-based, Canis lupus familiaris; details: dog
[24] = tested on: Mus musculus; assay: Clearance in ICR mouse at 5 mg/kg, po measured up to 24 hrs; assay type: ADME, organism-based; details: in vivo
[25] = target: Protein mono-ADP-ribosyltransferase PARP16 (Homo sapiens, UniProt Q8N5Y8); assay: Inhibition of human PARP16 using NAD+ as substrate by fluorescence assay
Protein mono-ADP-ribosyltransferase PARP16, sequence (Q8N5Y8 whole entry): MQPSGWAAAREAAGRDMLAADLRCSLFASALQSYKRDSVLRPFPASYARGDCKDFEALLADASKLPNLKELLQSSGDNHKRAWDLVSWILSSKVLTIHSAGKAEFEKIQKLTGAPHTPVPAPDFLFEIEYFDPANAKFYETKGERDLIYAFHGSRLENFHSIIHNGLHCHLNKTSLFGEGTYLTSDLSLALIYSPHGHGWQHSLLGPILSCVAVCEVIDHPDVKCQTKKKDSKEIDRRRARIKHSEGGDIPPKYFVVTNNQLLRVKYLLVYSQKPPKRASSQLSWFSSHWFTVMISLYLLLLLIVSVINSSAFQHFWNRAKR

[26] = tested on: Liver; assay: Intrinsic clearance in human liver microsomes at 3 uM incubated up to 45 mins in presence of NADPH by LC-MS/MS analysis; assay type: ADME, microsome; details: 0.75 h
[27] = tested on: Mus musculus; assay: Toxicity in immunocompetent BDF1 mouse allografted with mouse P388 cells assessed as animal discomfort at 15 to 30 mg/kg, po administered qd for 10 days measured on day 12 post last dose; assay type: organism-based; details: in vivo, 240 h
[28] = target: Cytochrome P450 2D6 (Homo sapiens, UniProt P10635); assay: Inhibition of CYP2D6 in human liver microsomes using dextromethorphan as substrate after 30 mins by LC-MS/MS analysis; assay type: ADME
[29] = Oral bioavailability in Beagle dog at 7 mg/kg measured up to 24 hrs postdose; assay type: ADME, organism-based, Canis lupus familiaris; details: in vivo
[30] = Cmax in Beagle dog at 7 mg/kg, po measured up to 24 hrs postdose; assay type: ADME, organism-based, Canis lupus familiaris; parameters: dose 7 mg/kg, route oral; details: in vivo
[31] = Intrinsic clearance in human hepatocytes assessed per million cells at 3 uM measured up to 120 mins by LC-MS/MS analysis; assay type: ADME, cell-based, Hepatocyte; details: read-out: CLH
[32] = Oral bioavailability in ICR mouse at 5 mg/kg measured up to 24 hrs postdose; assay type: ADME, organism-based; details: in vivo
[33] = target: Protein mono-ADP-ribosyltransferase PARP3 (Homo sapiens, UniProt Q9Y6F1); assay: Inhibition of human PARP3 using NAD+ as substrate by fluorescence assay
[34] = target: Protein mono-ADP-ribosyltransferase PARP14 (Homo sapiens, UniProt Q460N5); assay: Inhibition of human PARP14 using NAD+ as substrate by fluorescence assay
Protein mono-ADP-ribosyltransferase PARP14, sequence (Q460N5 whole entry): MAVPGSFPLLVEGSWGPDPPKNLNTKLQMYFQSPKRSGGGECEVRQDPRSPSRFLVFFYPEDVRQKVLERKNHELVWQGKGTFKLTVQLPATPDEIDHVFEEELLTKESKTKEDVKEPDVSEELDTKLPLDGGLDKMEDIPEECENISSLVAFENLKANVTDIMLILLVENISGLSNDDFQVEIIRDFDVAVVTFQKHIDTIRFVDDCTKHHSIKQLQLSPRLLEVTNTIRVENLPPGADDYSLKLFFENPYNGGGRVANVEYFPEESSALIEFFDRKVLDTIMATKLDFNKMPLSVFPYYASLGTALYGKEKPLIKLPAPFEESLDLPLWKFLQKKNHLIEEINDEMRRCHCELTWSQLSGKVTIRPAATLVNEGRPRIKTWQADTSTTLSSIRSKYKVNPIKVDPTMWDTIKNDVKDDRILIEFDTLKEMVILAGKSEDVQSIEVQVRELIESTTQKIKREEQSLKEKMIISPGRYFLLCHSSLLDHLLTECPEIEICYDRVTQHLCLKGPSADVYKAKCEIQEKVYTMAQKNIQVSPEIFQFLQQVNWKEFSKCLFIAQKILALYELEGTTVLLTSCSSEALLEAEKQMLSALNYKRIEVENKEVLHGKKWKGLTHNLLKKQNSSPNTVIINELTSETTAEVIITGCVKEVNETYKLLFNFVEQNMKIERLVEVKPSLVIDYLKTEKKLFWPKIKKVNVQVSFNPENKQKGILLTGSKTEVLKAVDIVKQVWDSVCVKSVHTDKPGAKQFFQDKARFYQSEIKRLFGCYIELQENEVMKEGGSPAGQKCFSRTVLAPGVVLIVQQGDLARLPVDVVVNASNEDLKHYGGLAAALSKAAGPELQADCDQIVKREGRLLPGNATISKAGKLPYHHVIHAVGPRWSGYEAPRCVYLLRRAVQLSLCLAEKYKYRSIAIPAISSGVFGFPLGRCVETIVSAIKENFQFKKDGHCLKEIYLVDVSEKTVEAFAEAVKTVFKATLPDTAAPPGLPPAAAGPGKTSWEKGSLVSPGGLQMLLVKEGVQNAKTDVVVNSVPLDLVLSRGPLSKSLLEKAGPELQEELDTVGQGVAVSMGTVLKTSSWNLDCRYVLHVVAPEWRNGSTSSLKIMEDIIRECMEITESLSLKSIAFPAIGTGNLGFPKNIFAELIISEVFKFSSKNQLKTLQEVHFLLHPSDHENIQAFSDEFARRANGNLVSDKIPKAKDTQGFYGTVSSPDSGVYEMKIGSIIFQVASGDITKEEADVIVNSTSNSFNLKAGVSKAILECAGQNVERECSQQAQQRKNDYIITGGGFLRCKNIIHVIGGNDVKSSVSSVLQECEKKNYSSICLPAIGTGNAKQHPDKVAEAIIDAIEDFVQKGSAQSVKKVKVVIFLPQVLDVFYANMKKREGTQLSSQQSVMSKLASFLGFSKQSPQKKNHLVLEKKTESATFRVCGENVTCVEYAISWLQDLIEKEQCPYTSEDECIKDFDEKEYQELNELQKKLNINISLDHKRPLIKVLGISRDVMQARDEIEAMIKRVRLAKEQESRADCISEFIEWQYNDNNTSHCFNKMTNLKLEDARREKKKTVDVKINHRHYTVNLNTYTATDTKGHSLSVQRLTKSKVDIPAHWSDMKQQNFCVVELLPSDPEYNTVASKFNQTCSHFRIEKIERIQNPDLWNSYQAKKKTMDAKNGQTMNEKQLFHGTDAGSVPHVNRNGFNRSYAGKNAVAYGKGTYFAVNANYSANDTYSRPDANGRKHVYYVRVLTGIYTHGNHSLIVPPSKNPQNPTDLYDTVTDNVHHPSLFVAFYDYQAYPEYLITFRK

[35] = tested on: COLO 320DM; assay: Antitumor activity against human COLO320DM cells xenografted in nude Balb/c mouse assessed as tumor growth inhibition at 15 mg/kg, po administered qd for 10 days measured on days 12, 17 and 21 post last dose; assay type: functional; details: 240 h, read-out: TGI; outline: as §2
[36] = target: Protein mono-ADP-ribosyltransferase PARP12 (Homo sapiens, UniProt Q9H0J9); assay: Inhibition of human PARP12 using NAD+ as substrate by fluorescence assay
[37] = Oral bioavailability in Sprague-Dawley rat at 14 mg/kg measured up to 24 hrs postdose; assay type: ADME, organism-based; details: in vivo
[38] = target: Dual specificity protein kinase CLK2 (Homo sapiens) (UniProt P49760); assay: Inhibition of CLK2 (unknown origin) at 10 uM after 60 mins in presence of [gamma-33P]-ATP by microplate scintillation counting; outline: as §3
[39] = AUC (0 to t) in Sprague-Dawley rat at 14 mg/kg, po measured up to 24 hrs postdose; assay type: ADME, organism-based; parameters: time < 24 hr, dose 14 mg/kg, route oral; details: in vivo
[40] = tested on: Canis familiaris; assay: Clearance in Beagle dog at 7 mg/kg, po measured up to 24 hrs postdose; assay type: ADME, organism-based, Canis lupus familiaris; details: in vivo
[41] = target: Cytochrome P450 3A4 (Homo sapiens, UniProt P08684); assay: Inhibition of CYP3A4 in human liver microsomes using midazolam as substrate after 30 mins by LC-MS/MS analysis; assay type: ADME
Cytochrome P450 3A4, sequence (P08684 whole entry): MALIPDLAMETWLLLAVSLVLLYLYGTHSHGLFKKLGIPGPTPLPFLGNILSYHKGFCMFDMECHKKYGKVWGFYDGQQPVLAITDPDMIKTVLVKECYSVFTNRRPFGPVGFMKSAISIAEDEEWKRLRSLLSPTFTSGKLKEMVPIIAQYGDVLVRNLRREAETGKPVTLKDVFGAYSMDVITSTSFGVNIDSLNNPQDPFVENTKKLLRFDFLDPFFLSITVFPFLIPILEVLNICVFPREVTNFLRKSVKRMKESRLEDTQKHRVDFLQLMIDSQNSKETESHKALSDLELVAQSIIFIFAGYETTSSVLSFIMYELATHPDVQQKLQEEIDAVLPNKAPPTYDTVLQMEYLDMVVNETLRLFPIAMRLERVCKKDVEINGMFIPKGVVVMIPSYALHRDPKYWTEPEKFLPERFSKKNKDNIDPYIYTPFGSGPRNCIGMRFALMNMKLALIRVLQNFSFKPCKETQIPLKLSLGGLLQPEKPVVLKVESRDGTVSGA

[42] = Drug excretion in Sprague-Dawley rat urine at 7 mg/kg, iv or 14 mg/kg, po measured up to 24 hrs by LC-MS/MS; assay type: ADME, organism-based; details: in vivo
[43] = target: Protein mono-ADP-ribosyltransferase PARP15 (Homo sapiens, UniProt Q460N3); assay: Inhibition of human PARP15 using NAD+ as substrate by fluorescence assay
[44] = target: Protein mono-ADP-ribosyltransferase PARP10 (Homo sapiens, UniProt Q53GL7); assay: Inhibition of human PARP10 using NAD+ as substrate by fluorescence assay
[45] = target: cGMP-dependent protein kinase 1 (Homo sapiens) (UniProt Q13976); assay: Inhibition of PRKG1 (unknown origin) at 10 uM after 60 mins in presence of [gamma-33P]-ATP by microplate scintillation counting; outline: as §3
[46] = tested on: Mus musculus; assay: Toxicity in immunodeficient nude Balb/c mouse xenografted with human COLO320DM cells assessed as animal discomfort at 15 to 60 mg/kg, po administered qd for 10 days measured on days 12, 17 and 21 post last dose; details: in vivo, 240 h
[47] = Terminal half life in Beagle dog at 7 mg/kg, po measured up to 24 hrs postdose; assay type: ADME, organism-based, Canis lupus familiaris; details: in vivo, read-out: beta t1/2 (converted)

IC50 [1]: > 25 µM | IC50 [2]: > 25 µM | Cmax [3]: 843 ng/mL | Papp [4]: 5.3 ×10⁻⁷ cm/s | IC50 [5]: > 100 µM | Cmax [6]: 124 ng/mL | AUC(0-t) at 24 h [7]: 27100 ng·h/mL | AUC(0-t) at 24 h [8]: 145 ng·h/mL | Drug excretion [10]: Metabolite_Notdetected | IC50 [11]: > 100 µM | solubility kinetic at 2 h [13]: 31.2 µM (≈ 14.6 µg/mL) | IC50 [14]: > 100 µM | inhibition [17]: 70% | inhibition [18]: 52% | half-life [19]: 1.5 h | IC50 [21]: 11.9 µM | Papp [23]: 28.2 ×10⁻⁷ cm/s | clearance [24]: 567 mL/min/kg | IC50 [25]: > 10 µM | CLH [26]: 14.8 µL/min/mg | IC50 [28]: > 25 µM | bioavailability [29]: 91% | Cmax [30]: 5850 ng/mL | hepatocyte CLint at 3 µM [31]: 6.44 µL/min/1e6 cells | bioavailability [32]: 47% | IC50 [33]: > 100 µM | IC50 [34]: > 10 µM | IC50 [36]: > 10 µM | bioavailability [37]: 35% | inhibition [38]: 73% | AUC(0-t) at 24 h [39]: 2760 ng·h/mL | clearance [40]: 2.33 mL/min/kg | IC50 [41]: 1.3 µM | Drug excretion [42]: Metabolite_Notdetected | IC50 [43]: > 10 µM | IC50 [44]: > 10 µM | inhibition [45]: 66% | half-life [47]: 4.7 h
Compound: N#Cc1ccc2c(c1)[nH]c(=O)n2[C@H]1C[C@H](c2nnc(-c3ccncn3)n2-c2ccccc2Cl)C1
inhibition in vivo at 15 mg/kg [9]: 32% | Activity [12]: Non-Toxic | inhibition in vivo at 30 mg/kg [15]: 63% | Activity [16]: Non-Toxic | inhibition in vivo at 60 mg/kg [20]: 63% | inhibition in vivo at 30 mg/kg [22]: 57% | Activity [27]: Non-Toxic | inhibition in vivo at 15 mg/kg [35]: 53% | Activity [46]: Non-Toxic
